From ChEMBL document CHEMBL1144480, “Study on the substituents' effects of a series of synthetic chalcones against the yeast Candida albicans” (2007)
Converted amounts (≈) assume the structure as drawn. The source made the active and inactive calls. The calls are words filed in the database; no cut-off is given here.

Experiments:
[1] = test system: Candida albicans; test: Antifungal activity against Candida albicans Berhaut 62I after 24 hrs; assay type: functional
How it was run: (§1)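 Serial dilutions of each chalcone in meat-pepton broth in tubes; inoculum 10⁵ cells/ml; 37 °C, 24 h. MIC taken as the lowest dilution with no visible growth against inoculated drug-free broth. Tubes without visible growth streaked onto meat-pepton agar, 37 °C, 24 h, and checked for growth.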

[2] = test system: Candida albicans; test: Growth inhibition of Candida albicans Berhaut 62I by agar cup method; assay type: functional
How it was run: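 Each well received 100 µl of sample dissolved in 96% EtOH. Pre-diffusion at 4 °C for 2 h, then 37 °C for 48 h. Read-out was inhibitory zone diameter, with ≥15 mm initially counted as active. Pure solvent served as control.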

[3] = test system: Candida albicans; test: Antifungal activity against Candida albicans Berhaut 62I in meat-pepton broth; assay type: functional; how it was run: as §1
[4] = test system: Candida albicans; test: Antifungal activity against Candida albicans Berhaut 62I at 2000 ug/ml; assay type: functional, organism-based
[5] = Candida albicans, Berhaut 62I, read-out: MIC

| Structure (SMILES) | MIC [1] [µg/mL] | inhibition zone (IZ) [2] [mm] | MIC [3, 5] [µg/mL] | Activity [4] | MIC [3] [µg/mL] |
| --- | --- | --- | --- | --- | --- |
| O=C(/C=C/c1ccc2c(c1)OCO2)c1ccc(Cl)cc1 | 500 (≈ 1740 µM) | 0 | 62.5 (≈ 218 µM) |  |  |
| O=C(/C=C/c1ccccc1)/C=C/c1ccccc1 |  |  |  | inactive |  |
| COc1ccc(/C=C/C(=O)c2cc(OC)c(OC)c(OC)c2)cc1 | 500 (≈ 1520 µM) | 0 | 500 (≈ 1520 µM) |  |  |
| COc1cc(/C=C/C(=O)c2ccc(Cl)cc2)cc(OC)c1O | 125 (≈ 392 µM) | 15 | 62.5 (≈ 196 µM) |  |  |
| COc1ccc(/C=C/C(=O)c2ccccc2)cc1 [4-METHOXY CHALCONE] | 500 (≈ 2100 µM) | 0 | 500 (≈ 2100 µM) |  |  |
| O=C(/C=C/C=C/c1ccccc1)c1ccccc1 |  |  |  | inactive |  |
| O=C(/C=C/c1ccc(O)cc1)c1ccc(Cl)cc1 | 62.5 (≈ 242 µM) | 21 | 62.5 (≈ 242 µM) |  |  |
| O=C(/C=C/c1cccc(O)c1)c1ccccc1 [3-HYDROXY CHALCONE] | 250 (≈ 1110 µM) | 17 | 250 (≈ 1110 µM) |  |  |
| COc1cc(C(=O)/C=C/c2ccc(N(C)C)cc2)cc(OC)c1OC | 500 (≈ 1460 µM) | 0 | 500 (≈ 1460 µM) |  |  |
| CC(=O)Nc1ccc(/C=C/C(=O)c2ccccc2)cc1 | 500 (≈ 1880 µM) | 0 | 500 (≈ 1880 µM) |  |  |
| O=C(/C=C/c1ccc(Cl)cc1)c1ccc(Cl)cc1 [4',4-DICHLOROCHALCONE] | 500 (≈ 1800 µM) | 0 | 500 (≈ 1800 µM) |  |  |
| O=C(/C=C/c1ccc(O)c(O)c1)c1ccccc1 | 62.5 (≈ 260 µM) | 15 | 62.5 (≈ 260 µM) |  |  |
| COc1ccc(/C=C/C(=O)c2ccc(Cl)cc2)cc1OC | 500 (≈ 1650 µM) | 0 | 62.5 (≈ 206 µM) |  | 62.5 (≈ 206 µM) |
| COc1ccc(/C=C/C(=O)c2ccc(Cl)cc2)cc1 | 500 (≈ 1830 µM) | 0 | 500 (≈ 1830 µM) |  |  |
| O=C(/C=C/c1ccc([N+](=O)[O-])cc1)c1ccccc1 | 250 (≈ 987 µM) | 17 | 250 (≈ 987 µM) |  |  |
| COc1cc(C(=O)/C=C/c2ccc(C)cc2)cc(OC)c1OC | 500 (≈ 1600 µM) | 0 | 500 (≈ 1600 µM) |  |  |
| O=C(/C=C/C=C/c1ccccc1)/C=C/C=C/c1ccccc1 |  |  |  | inactive |  |
| COc1cc(C(=O)/C=C/c2ccc(NC(C)=O)cc2)cc(OC)c1OC | 500 (≈ 1410 µM) | 0 | 500 (≈ 1410 µM) |  |  |
| O=C(/C=C/c1ccccc1O)c1ccccc1 | 31.2 (≈ 139 µM) | 21 | 31.2 (≈ 139 µM) |  |  |
| O=C(/C=C/c1ccccc1O)c1ccc(Cl)cc1 | 62.5 (≈ 242 µM) | 16 | 62.5 (≈ 242 µM) |  |  |
| O=C(/C=C/c1ccc(O)c(O)c1)c1ccc(Cl)cc1 | 62.5 (≈ 228 µM) | 14 | 62.5 (≈ 228 µM) |  |  |
| N#Cc1ccc(/C=C/C(=O)c2ccccc2)cc1 | 250 (≈ 1070 µM) | 17 | 250 (≈ 1070 µM) |  |  |
| Cc1ccc(/C=C/C(=O)c2ccc(Cl)cc2)cc1 | 500 (≈ 1950 µM) | 0 | 500 (≈ 1950 µM) |  |  |
